From article PMC6217654 (ACS Omega, 2018)

Tests used:
[1] = test system: reserpine-induced hypothermia mice; test: Antagonistic effect on reserpine-induced hypothermia in mice; type: in vivo; details: p.o.
Summary of the method: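 Male ddY mice (bought at 6 weeks, 1-week quarantine, ~25 °C). Reserpine 3 mg/kg s.c.; mice with rectal temperature ≤30 °C about 18 h later were used. Test compound in saline p.o. at 5 μmol/kg, TRH at 50 μmol/kg, saline controls. Rectal temperature by thermistor before and up to 7 h post-dose. Trapezoidal AUC0–7h, with saline AUC subtracted. Mean ± SD, ≥3 animals.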

[2] = test system: rats with Ara-C-induced cerebellar damage; test: Ara-C-induced cerebellar ataxia in rats, open field fall index; type: in vivo, rat; details: 79 10 and 30 mg/kg p.o. once daily for 7 days, vs control
plasma TSH level = test: TSH releasing activity after oral administration in rats; type: in vivo; details: rat
Summary of the method: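 Male Sprague-Dawley rats (258–320 g, n ≥ 4, fed), dosed p.o. at 0.1 or 1 mg/2 mL/kg in water. Blood taken by decapitation at scheduled times, clotted 30 min at 25 °C, centrifuged for serum. TSH measured by [125I] rat TSH assay kit with magnetic separation. Mean ± SD.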

[3] = PK of TRH and 79 after oral administration to fasted conscious rats; type: in vivo, rat
Summary of the method: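 Male Wistar rats (10–11 weeks, 230–274 g, n ≥ 4), fasted from the evening before dosing to the 12 h sample. Jugular cannula placed under isoflurane 2–3 days before. Single p.o. dose of 40 mg/4 mL/kg in saline. Heparinized blood (~0.3 mL) drawn via cannula; plasma deproteinized with methanol; HPLC with UV absorbance detection. Cmax, Tmax, AUC0–8h given as mean ± SD.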

[4] = Stability in rat plasma, cerebrum and cerebellum homogenate at 37 °C; type: in vitro ADME; details: for compound remaining, cerebellum: rat cerebellum homogenate; for compound remaining, cerebrum: rat cerebrum homogenate; for compound remaining, plasma: rat plasma
[5] = test system: CYP1A2, CYP2A6, CYP2B6, CYP2C8, CYP2C9, CYP2C19, CYP2D6, CYP2E1, CYP3A4/5, CYP4A11; test: Direct CYP inhibition, 10 CYP enzymes; type: in vitro ADME; details: human
[6] = test system: CYP1A2, CYP2A6, CYP2B6, CYP2C9, CYP2C19, CYP2D6, CYP2E1, CYP3A4/5, CYP4A11; test: Direct CYP inhibition, 10 CYP enzymes; type: in vitro ADME; details: human
CYP2C8 = target: T1, CYP2C8 (Homo sapiens, UniProt P10632); test: Direct CYP inhibition, CYP2C8; type: in vitro ADME
T1 sequence (P10632 1-490): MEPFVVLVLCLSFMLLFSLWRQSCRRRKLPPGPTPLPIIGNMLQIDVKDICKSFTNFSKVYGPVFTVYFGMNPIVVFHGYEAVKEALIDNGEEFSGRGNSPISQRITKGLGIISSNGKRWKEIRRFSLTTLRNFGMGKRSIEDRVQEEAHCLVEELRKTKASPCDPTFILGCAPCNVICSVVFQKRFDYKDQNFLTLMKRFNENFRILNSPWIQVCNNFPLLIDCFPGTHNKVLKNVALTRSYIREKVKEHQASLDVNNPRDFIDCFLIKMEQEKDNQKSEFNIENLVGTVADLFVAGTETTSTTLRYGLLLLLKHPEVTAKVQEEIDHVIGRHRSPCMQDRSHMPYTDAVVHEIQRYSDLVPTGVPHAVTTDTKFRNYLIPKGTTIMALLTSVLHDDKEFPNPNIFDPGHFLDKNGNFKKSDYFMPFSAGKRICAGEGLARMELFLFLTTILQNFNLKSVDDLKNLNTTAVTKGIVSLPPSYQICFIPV

rats = test: Acute lethal dose, single oral administration in rats; type: in vivo, rat
human TRH-R = details: read-out: Ki for human TRH-R; in vitro binding, reported previously; cited from earlier work
[7] = male, Wistar, rat, plasma, po, 40 mg/kg

C[C@@H]1OC(=O)N[C@@H]1C(=O)N[C@@H](Cc1cscn1)C(=O)N1CCC[C@H]1C [Compound 79, 1-{N-[(4S,5S)-(5-Methyl-2-oxooxazolidine-4-yl)carbonyl]-3-(thiazol-4-yl)-L-alanyl}-(2R)-2-methylpyrrolidine trihydrate]
rectal temperature compared with saline levels ([1]; 79 5 μmol/kg from 2 to 7 h, TRH 50 μmol/kg from 0 to 7 h): > 2.5 °C | rectal temperature ΔAUC0–7h = AUC0–7h(compounds) – AUC0–7h(saline) ([1]; reserpine-induced hypothermia mice, TRH 50 μmol/kg, 79 5 μmol/kg): 28.0 ± 4.3 °C·h | rectal temperature AUC0–7h ([1]; reserpine-induced hypothermia mice, TRH 50 μmol/kg, 79 5 μmol/kg, mean ± SD): 233.4 ± 4.3 °C·h | fall index [2]: significant decrease | plasma TSH level (plasma TSH level; p.o. 0.1 mg/kg, at 0.5 h): 46.8 ng/mL | plasma TSH level (plasma TSH level; p.o. 1 mg/kg, at 0.5 h): 80.4 ng/mL | plasma TSH level (plasma TSH level; p.o. 0.1 and 1 mg/kg, at 24 h): recovered to vehicle levels | Cmax and AUC0–8h relative to TRH ([3]; fasted rats, p.o. 40 mg/kg): over 12 times | AUC(0-t) [3, 7]: 817 ± 349 ng·h/mL | Cmax [3, 7]: 636 ± 232 ng/mL | Tmax [3, 7]: 15 min | compound remaining, cerebellum ([4]; 15 min): 100 ± 0.0% | compound remaining, cerebellum ([4]; 30 min): 99.9 ± 0.0% | compound remaining, cerebellum ([4]; 60 min): 99.7 ± 0.0% | compound remaining, cerebellum ([4]; 120 min): 99.6 ± 0.1% | compound remaining, cerebellum ([4]; 180 min): 99.5 ± 0.1% | compound remaining, cerebrum ([4]; 15 min): 100.2 ± 0.2% | compound remaining, cerebrum ([4]; 30 min): 100.2 ± 0.1% | compound remaining, cerebrum ([4]; 60 min): 100.3 ± 0.1% | compound remaining, cerebrum ([4]; 120 min): 99.9 ± 0.1% | compound remaining, cerebrum ([4]; 180 min): 99.7 ± 0.1% | compound remaining, plasma ([4]; 15 min): 100 ± 0.1% | compound remaining, plasma ([4]; 30 min): 99.8 ± 0.1% | compound remaining, plasma ([4]; 60 min): 99.6 ± 0.3% | compound remaining, plasma ([4]; 120 min): 99.8 ± 0.2% | compound remaining, plasma ([4]; 180 min): 99.8 ± 0.1% | inhibition at 300 μM [5]: ≤ 50% | inhibition at 300 μM [6]: ≤ 10% | inhibition at 300 μM (CYP2C8): ~20% | acute lethal dose (rats): over 2000 mg/kg | Ki (human TRH-R): 702 nM
